Laboratory results taken from paper PMC5759846 (Infection and Drug Resistance, 2018).

Key:
[1] = Serum teicoplanin trough concentration; assay type: in vivo, Chinese patients; settings: day 4
Outline: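 Day-4 serum (2–3 mL, additive-free tubes, spun 3,500 rpm 10 min) drawn 30 min before maintenance dose; trough measured by HPLC. Cure or failure judged days 5–7 after last dose from symptoms, laboratory and bacteriological findings. Target 15–30 mg/L; mean ± SD.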

[2] = introduction; ref [15]–[17]; cited from earlier work
[3] = introduction; ref [15]–[17]; cited from earlier work; remark: listed apart in the source
[4] = Group B, n=30, loading 400 mg q12h x3, maintenance 400 mg/day
[5] = Group C, n=17, loading 400 mg q12h x2, maintenance 200 mg/day
[6] = Group D, n=30, loading 400 mg q12h x1-3, maintenance 200 mg/day

In the case of teicoplanin, the “Mean teicoplanin Cmin for a failure” value ([1]; 38 patients with failed response, all groups, mean ± SD, SD) is reported as 10.01 ± 2.37 mg/L, the “Mean teicoplanin Cmin for a successful response” value ([1]; 75 patients with clinical cure, all groups, mean ± SD, SD) is reported as 18.92 ± 5.12 mg/L and the “Proportion of patients achieving target range Cmin 15–30 mg/L” value [1, 4] is reported as 66.67%. The “Proportion of patients with Cmin 10–30 mg/L” value [1, 4] was 86.67%, the “Proportion of patients achieving target range Cmin 15–30 mg/L” value [1, 5] was 70.59% and the “Proportion of patients with Cmin 10–30 mg/L” value [1, 5] was 88.23%. For the same substance, the “Proportion of patients achieving target range Cmin 15–30 mg/L” value [1, 6] was 23.33%, the “Proportion of patients with Cmin 10–30 mg/L” value [1, 6] was 70% and the plasma protein-binding rate [2] was “over 90%”. The elimination half-life [3] was 30 to 180 h.
